Results from ChEMBL document CHEMBL5724801, “EUbOPEN Chemogenomics Library - Multiplex” (2024).
Values joined by “and” are separate entries in the source; they are usually repeats but may differ in a detail not shown here. Equal entries are not always repeated.

System: Fibroblast
Experiment: Multiplex assay against human fibroblast
Format: toxicity, cell-based
In short: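 Four dyes were applied at seeding to live cells: Hoechst33342, BioTracker Green Microtubule Cytoskeleton Dye, MitoTracker Red and Annexin V Alexa Fluor 680. Imaging after compound addition used a CQ1 microscope at 37°C and 5% CO2. CellPathfinder machine-learning gating then sorted cells into Hoechst high-intensity objects or normal cells, normal cells into healthy, pyknosed or fragmented nuclei, and pyknosed cells into mitotic or apoptotic, with tubulin, mitochondrial-mass and membrane-permeability phenotypes given as per cents of healthy-nucleus cells.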

[1] = 12 h, 1 µM, compound concentration 1 uM
[2] = 12 h, 10 µM, compound concentration 10 uM
[3] = 24 h, 1 µM, compound concentration 1 uM
[4] = 24 h, 10 µM, compound concentration 10 uM
[5] = 48 h, 1 µM, compound concentration 1 uM
[6] = 48 h, 10 µM, compound concentration 10 uM

CC1(COc2ccc3c(c2)ncn3-c2ccc3cccc(N4CCC(N)CC4)c3n2)COC1 [CRENOLANIB]
Population Fragmented Nuclei (%) [1]: 27% and 33%
Population Healthy Nuclei (%) [1]: 60% and 47%
Population Hoechst High Intensity Objects (%) [1]: 2% and 4%
Population Membrane Permeable-Phenotype (%) [1]: 0% and 7%
Population Mitochondria Different-Phenotype (%) [1]: 4% and 9%
Population Mitotic Cells (%) [1]: 38% and 81%
Population Normal (%) [1]: 97% and 95%
Population Pyknosed Nuclei (%) [1]: 12% and 18%
Population Tubulin-Different-Phenotype (%) [1]: 48% and 67%
Population Apoptotic (%) [2]: 33% and 34%
Population Fragmented Nuclei (%) [2]: 21% and 29%
Population Healthy Nuclei (%) [2]: 48% and 40%
Population Hoechst High Intensity Objects (%) [2]: 4% and 13%
Population Membrane Permeable-Phenotype (%) [2]: 2% and 6%
Population Mitochondria Different-Phenotype (%) [2]: 6% and 9%
Population Mitotic Cells (%) [2]: 66% and 65%
Population Normal (%) [2]: 95% and 86%
Population Pyknosed Nuclei (%) [2]: 30%
Population Tubulin-Different-Phenotype (%) [2]: 43% and 48%
Population Apoptotic (%) [3]: 92% and 50%
Population Fragmented Nuclei (%) [3]: 29% and 41%
Population Healthy Nuclei (%) [3]: 60% and 48%
Population Hoechst High Intensity Objects (%) [3]: 0% and 1%
Population Membrane Permeable-Phenotype (%) [3]: 0% and 4%
Population Mitochondria Different-Phenotype (%) [3]: 9%
Population Normal (%) [3]: 99% and 98%
Population Pyknosed Nuclei (%) [3]: 9% and 10%
Population Tubulin-Different-Phenotype (%) [3]: 61% and 63%
Population Apoptotic (%) [4]: 36% and 34%
Population Fragmented Nuclei (%) [4]: 23% and 25%
Population Healthy Nuclei (%) [4]: 51% and 46%
Population Hoechst High Intensity Objects (%) [4]: 16% and 17%
Population Membrane Permeable-Phenotype (%) [4]: 0% and 6%
Population Mitochondria Different-Phenotype (%) [4]: 8% and 6%
Population Mitotic Cells (%) [4]: 63% and 65%
Population Normal (%) [4]: 83% and 82%
Population Pyknosed Nuclei (%) [4]: 24% and 28%
Population Tubulin-Different-Phenotype (%) [4]: 23% and 38%
Population Fragmented Nuclei (%) [5]: 32% and 44%
Population Healthy Nuclei (%) [5]: 60% and 44%
Population Hoechst High Intensity Objects (%) [5]: 1% and 0%
Population Membrane Permeable-Phenotype (%) [5]: 0% and 5%
Population Mitochondria Different-Phenotype (%) [5]: 8% and 7%
Population Normal (%) [5]: 98% and 99%
Population Pyknosed Nuclei (%) [5]: 7% and 12%
Population Tubulin-Different-Phenotype (%) [5]: 55% and 74%
Population Apoptotic (%) [6]: 42% and 37%
Population Fragmented Nuclei (%) [6]: 16% and 23%
Population Healthy Nuclei (%) [6]: 62% and 42%
Population Hoechst High Intensity Objects (%) [6]: 24% and 21%
Population Membrane Permeable-Phenotype (%) [6]: 1%
Population Mitochondria Different-Phenotype (%) [6]: 6%
Population Mitotic Cells (%) [6]: 57% and 62%
Population Normal (%) [6]: 75% and 78%
Population Pyknosed Nuclei (%) [6]: 21% and 33%
Population Tubulin-Different-Phenotype (%) [6]: 23% and 27%

Cl.N=C(N)NC(=O)Cc1c(Cl)cccc1Cl [GUANFACINE HYDROCHLORIDE]
Population Apoptotic (%) [1]: 44% and 28%
Population Fragmented Nuclei (%) [1]: 20% and 23%
Population Healthy Nuclei (%) [1]: 62% and 45%
Population Hoechst High Intensity Objects (%) [1]: 2%
Population Membrane Permeable-Phenotype (%) [1]: 0% and 3%
Population Mitochondria Different-Phenotype (%) [1]: 4% and 7%
Population Mitotic Cells (%) [1]: 55% and 71%
Population Normal (%) [1]: 97%
Population Pyknosed Nuclei (%) [1]: 16% and 31%
Population Tubulin-Different-Phenotype (%) [1]: 32% and 46%
Total Cell Count [1]: 167 and 149
Population Apoptotic (%) [2]: 66% and 35%
Population Fragmented Nuclei (%) [2]: 16% and 22%
Population Healthy Nuclei (%) [2]: 68% and 47%
Population Hoechst High Intensity Objects (%) [2]: 0% and 10%
Population Membrane Permeable-Phenotype (%) [2]: 1% and 5%
Population Mitochondria Different-Phenotype (%) [2]: 5%
Population Mitotic Cells (%) [2]: 33% and 64%
Population Normal (%) [2]: 99% and 89%
Population Pyknosed Nuclei (%) [2]: 15% and 29%
Population Tubulin-Different-Phenotype (%) [2]: 24% and 46%
Total Cell Count [2]: 139 and 127
Population Apoptotic (%) [3]: 58% and 45%
Population Fragmented Nuclei (%) [3]: 22% and 23%
Population Healthy Nuclei (%) [3]: 62% and 46%
Population Hoechst High Intensity Objects (%) [3]: 1% and 6%
Population Membrane Permeable-Phenotype (%) [3]: 0% and 12%
Population Mitochondria Different-Phenotype (%) [3]: 5% and 8%
Population Mitotic Cells (%) [3]: 41% and 54%
Population Normal (%) [3]: 98% and 93%
Population Pyknosed Nuclei (%) [3]: 14% and 30%
Population Tubulin-Different-Phenotype (%) [3]: 26% and 50%
Total Cell Count [3]: 169 and 130
Population Apoptotic (%) [4]: 63% and 25%
Population Fragmented Nuclei (%) [4]: 17% and 26%
Population Healthy Nuclei (%) [4]: 68% and 55%
Population Hoechst High Intensity Objects (%) [4]: 1% and 4%
Population Membrane Permeable-Phenotype (%) [4]: 0% and 13%
Population Mitochondria Different-Phenotype (%) [4]: 4% and 3%
Population Mitotic Cells (%) [4]: 36% and 75%
Population Normal (%) [4]: 98% and 95%
Population Pyknosed Nuclei (%) [4]: 14% and 18%
Total Cell Count [4]: 137 and 114
Population Apoptotic (%) [5]: 61% and 50%
Population Fragmented Nuclei (%) [5]: 25% and 33%
Population Healthy Nuclei (%) [5]: 63% and 45%
Population Hoechst High Intensity Objects (%) [5]: 1% and 3%
Population Membrane Permeable-Phenotype (%) [5]: 0% and 4%
Population Mitochondria Different-Phenotype (%) [5]: 6% and 11%
Population Mitotic Cells (%) [5]: 38% and 50%
Population Normal (%) [5]: 98% and 96%
Population Pyknosed Nuclei (%) [5]: 11% and 21%
Population Tubulin-Different-Phenotype (%) [5]: 32% and 57%
Total Cell Count [5]: 162 and 145
Population Apoptotic (%) [6]: 66% and 45%
Population Fragmented Nuclei (%) [6]: 22% and 39%
Population Healthy Nuclei (%) [6]: 67% and 41%
Population Hoechst High Intensity Objects (%) [6]: 1% and 6%
Population Membrane Permeable-Phenotype (%) [6]: 1% and 8%
Population Mitochondria Different-Phenotype (%) [6]: 6% and 2%
Population Mitotic Cells (%) [6]: 33% and 54%
Population Normal (%) [6]: 98% and 93%
Population Pyknosed Nuclei (%) [6]: 10% and 19%
Population Tubulin-Different-Phenotype (%) [6]: 24% and 67%
Total Cell Count [6]: 142 and 120

Cl.Cl.OCCOCCN1CCN(C(c2ccccc2)c2ccc(Cl)cc2)CC1 (stereo unspecified) [HYDROXYZINE HYDROCHLORIDE]
Population Apoptotic (%) [1]: 43% and 51%
Population Fragmented Nuclei (%) [1]: 11% and 22%
Population Healthy Nuclei (%) [1]: 75% and 57%
Population Hoechst High Intensity Objects (%) [1]: 1% and 7%
Population Membrane Permeable-Phenotype (%) [1]: 0% and 8%
Population Mitochondria Different-Phenotype (%) [1]: 4% and 6%
Population Mitotic Cells (%) [1]: 56% and 48%
Population Normal (%) [1]: 98% and 92%
Population Pyknosed Nuclei (%) [1]: 13% and 20%
Population Tubulin-Different-Phenotype (%) [1]: 25% and 46%
Total Cell Count [1]: 177 and 155
Population Apoptotic (%) [2]: 47% and 40%
Population Fragmented Nuclei (%) [2]: 27% and 19%
Population Healthy Nuclei (%) [2]: 58% and 47%
Population Hoechst High Intensity Objects (%) [2]: 2% and 7%
Population Membrane Permeable-Phenotype (%) [2]: 0% and 7%
Population Mitochondria Different-Phenotype (%) [2]: 14% and 6%
Population Mitotic Cells (%) [2]: 52% and 59%
Population Normal (%) [2]: 97% and 92%
Population Pyknosed Nuclei (%) [2]: 14% and 32%
Population Tubulin-Different-Phenotype (%) [2]: 45% and 58%
Total Cell Count [2]: 247 and 178
Population Apoptotic (%) [3]: 30% and 44%
Population Fragmented Nuclei (%) [3]: 9% and 26%
Population Healthy Nuclei (%) [3]: 78% and 54%
Population Hoechst High Intensity Objects (%) [3]: 1% and 5%
Population Membrane Permeable-Phenotype (%) [3]: 2% and 5%
Population Mitochondria Different-Phenotype (%) [3]: 6% and 3%
Population Mitotic Cells (%) [3]: 70% and 55%
Population Normal (%) [3]: 98% and 94%
Population Pyknosed Nuclei (%) [3]: 12% and 18%
Population Tubulin-Different-Phenotype (%) [3]: 30% and 47%
Total Cell Count [3]: 163 and 154
Population Apoptotic (%) [4]: 51% and 36%
Population Fragmented Nuclei (%) [4]: 28% and 29%
Population Healthy Nuclei (%) [4]: 62% and 50%
Population Hoechst High Intensity Objects (%) [4]: 1% and 9%
Population Membrane Permeable-Phenotype (%) [4]: 1% and 6%
Population Mitochondria Different-Phenotype (%) [4]: 10% and 6%
Population Mitotic Cells (%) [4]: 48% and 63%
Population Normal (%) [4]: 98% and 90%
Population Pyknosed Nuclei (%) [4]: 9% and 20%
Population Tubulin-Different-Phenotype (%) [4]: 47% and 66%
Total Cell Count [4]: 284 and 198
Population Apoptotic (%) [5]: 60% and 42%
Population Fragmented Nuclei (%) [5]: 17% and 34%
Population Healthy Nuclei (%) [5]: 68% and 56%
Population Hoechst High Intensity Objects (%) [5]: 4% and 3%
Population Membrane Permeable-Phenotype (%) [5]: 0% and 2%
Population Mitochondria Different-Phenotype (%) [5]: 3% and 5%
Population Mitotic Cells (%) [5]: 39% and 57%
Population Normal (%) [5]: 95% and 96%
Population Pyknosed Nuclei (%) [5]: 13% and 9%
Population Tubulin-Different-Phenotype (%) [5]: 31% and 44%
Total Cell Count [5]: 175 and 155
Population Apoptotic (%) [6]: 80% and 37%
Population Fragmented Nuclei (%) [6]: 22% and 36%
Population Healthy Nuclei (%) [6]: 69% and 47%
Population Hoechst High Intensity Objects (%) [6]: 4% and 6%
Population Membrane Permeable-Phenotype (%) [6]: 0% and 11%
Population Mitochondria Different-Phenotype (%) [6]: 7% and 2%
Population Normal (%) [6]: 95% and 94%
Population Pyknosed Nuclei (%) [6]: 8% and 15%
Population Tubulin-Different-Phenotype (%) [6]: 62% and 57%
Total Cell Count [6]: 272 and 200
